The values that follow come from PMC8811894 (ACS Omega, 2022).

For data set [1], the system named is A549 human lung epithelial carcinoma cells. The data set is described as follows: MTT cell toxicity assay. The note with it: Homo sapiens, A549, 72 h, read-out: cancer cell growth inhibition, GI50. Type of data set: cell-based. In a few lines:
(§1)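 Cells were seeded at 5 × 10^3/well in medium with 10% FBS and kept at 37 °C, 5% CO2. Media: DMEM for A549 and A375; EMEM for DU145; F-12K for PC-3; McCoy's 5a for HCT-116 and SK-OV-3; RPMI-1640 + insulin 0.2 Units/mL for T-47D. Test compound came from DMSO stocks, with tubercidin as positive control. MTT at 0.5 mg/mL final was added for 2–3 h at 37 °C, then absorbance read at 570 nm. Three repeats; GI50 from sigmoidal fit.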
(In general: Formazan colour is commonly taken as a measure of viable cells.)

Data set [2] relates to HCT-116 human colon epithelial colorectal carcinoma cells. The data set is described as follows: MTT cell toxicity assay. The settings on record: Homo sapiens, HCT-116, 72 h, read-out: cancer cell growth inhibition, GI50. It counts as cell-based. In outline: as §1
In data set [3] the test system is A375 human skin epithelial malignant melanoma cells. The data set is described as follows: MTT cell toxicity assay. It counts as cell-based. The settings on record: Homo sapiens, A-375, 72 h, read-out: cancer cell growth inhibition, GI50. In outline: as §1
Data set [4] has as its system SK-OV-3 human ovary ascites epithelial adenocarcinoma cells. The data set is described as follows: MTT cell toxicity assay. The settings on record: Homo sapiens, SK-OV-3, 72 h, read-out: cancer cell growth inhibition, GI50. Type of data set: cell-based. In outline: as §1
Data set [5] deals with PC-3 human prostate epithelial adenocarcinoma grade IV cells. The data set is described as follows: MTT cell toxicity assay. Type of data set: cell-based. The settings on record: Homo sapiens, 72 h, read-out: cancer cell growth inhibition, GI50. In outline:
as §1

Data set [6] concerns DU145 human prostate epithelial carcinoma cells. The data set is described as follows: MTT cell toxicity assay. It counts as cell-based. The settings on record: Homo sapiens, DU-145, 72 h, read-out: cancer cell growth inhibition, GI50. In a few lines: as §1
The subject of data set [7] is T-47D human breast carcinoma cells. The data set can be described thus: MTT cell toxicity assay. The note with it: for GI50: Homo sapiens, T47D, 72 h, read-out: cancer cell growth inhibition, GI50. It counts as cell-based. In a few lines:
as §1

The subject of data set [8] is HCT-116 human colon epithelial colorectal carcinoma cells. The data set can be described thus: Click-iT-EdU Alexa Fluor 488 cell proliferation assay. It counts as cell-based. The note with it: Homo sapiens, HCT-116, 72 h, read-out: DNA synthesis inhibition, GI50. In a few lines:
(§2)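 Cells were seeded at 800/well in medium with 10% FBS under 5% CO2. HCT-116 grew in McCoy's 5a and T-47D in RPMI-1640 + insulin 0.2 Units/mL. Test compound came from DMSO stocks, with tubercidin as positive control. After 72 h, EdU was added for 2.5 h at 37 °C. Cells were fixed in 4% paraformaldehyde (30 min, RT) and stained with Hoechst 33342. Click-iT Alexa Fluor 488 reaction ran 1 h at RT in the dark. Plates were read by high-content imaging; value from sigmoidal fit.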

Data set [9] concerns T-47D human breast carcinoma cells. The description is as above. The note with it: for GI50: Homo sapiens, T47D, 72 h, read-out: DNA synthesis inhibition, GI50. Type of data set: cell-based. In a few lines:
as §2

The test system of data set [10] is Caco-2 colon adenocarcinoma cells. The note with it: read-out: IC50, growth suppression; 24 h treatment; ref [9]; cited from earlier work.
In data set [11] the test system is panel of 60 human cancer cell lines. The data set can be described thus: NCI60 screen, SRB assay, panel mean. It counts as cell-based. The settings on record: single-dose inhibition of cell growth at 10 μM. In a few lines: (§3)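 Tested on the 60-line human cancer panel by sulforhodamine B assay. The dye binds cell protein under mildly acidic conditions and is extracted with basic medium; bound dye is taken as a proxy for cell mass. A single-dose test at 10 μM gives % growth inhibition; a five-dose test gives GI50.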
In general terms: Sulforhodamine B stains cellular protein and so reports cell mass.

In another data set the test system is MDA-MB-435. The data set can be described thus: NCI60 SRB screen. It counts as cell-based. The settings on record: Homo sapiens, MDA-MB-435, read-out: growth inhibition. In outline:
as §3

In another data set the test system is A498. The data set can be described thus: NCI60 SRB screen. It counts as cell-based. The note with it: Homo sapiens, A498, read-out: growth inhibition. In a few lines: as §3
In data set [12] the test system is MCF-7 human breast carcinoma cells. The settings on record: ref [30]; cited from earlier work.
Data set [13] deals with panel of 60 human cancer cell lines. The note with it: read-out: NCI60 screen mean GI50; SRB assay; ref NCI60 screen data, NSC 115712; cited from earlier work.

For `C=CCc1cc(OC)c2c(c1)OCO2` [1c, myristicin], the concentration for 50% growth inhibition (GI50) in data set [1], in data set [2], in [3], in data set [4], in [5] and in data set [6] was over 250000 nM in each case. The values for the GI50 in data set [7], in data set [8] and in data set [9] were 113000 ± 12400 nM, over 250000 nM and over 250000 nM, respectively. For the same compound, in data set [10], the IC50 is 760000 nM.
With `COc1cc(CCC[P+](c2ccccc2)(c2ccccc2)c2ccccc2)c(OC)c(OC)c1OC.[I-]` [7d, [3-(2,3,4,5-Tetramethoxyphenyl)propyl](triphenyl)phosphonium Iodide], the concentration for 50% growth inhibition (GI50) in data set [1] came out at 17900 ± 360 nM; in [2], 218 ± 24 nM; in [3] it was 2350 ± 240 nM; in [4] it was 21600 ± 1530 nM; in data set [5], 3880 ± 550 nM; in data set [6] it was 8130 ± 150 nM. The GI50 in [7] turned out to be 500 ± 70 nM; in data set [8], 681 ± 90 nM; in [9] it was 613 ± 25 nM. Further, the “times more potent than PrTPP” value in data set [7] (T-47D, MTT test) amounted to 4.8 times; in data set [9] (T-47D, Click-iT-EdU test) it was 5.6 times. The “NCI60 screen mean GI, %” value in data set [11] is 32.9%. In addition, the inhibition at 10 µM in the data set on MDA-MB-435 and with A498 was about 100% each time.
Turning to `CCCCCCCCCCCC[P+](c1ccccc1)(c1ccccc1)c1ccccc1` [dodecyl-TPP], the concentration exhibiting cytotoxicity in data set [12] is reported as 250 nM.
Turning to `Nc1ncnc2c1ccn2[C@@H]1O[C@H](CO)[C@@H](O)[C@H]1O` [tubercidin, Tubercidin, reference compound], the GI50 in data set [1] amounted to 44 ± 3 nM; in [2] it was 80 ± 4 nM; in [3], 43 ± 4 nM; in data set [4] it was 131 ± 2 nM; in data set [5] it was 76 ± 1 nM; in data set [6] it was 256 ± 90 nM. Besides, the 50% growth inhibitory concentration (GI50) is 13 ± 1 nM in [7], 30.7 ± 2 nM in data set [8], 44 ± 6 nM in data set [9] and 331 nM in [13].

Usually GI50 stands for the concentration giving 50% growth inhibition. A word on the IC50: it is the point on the concentration scale where inhibition reaches its midpoint. In general, inhibition refers to the change of the read-out against control, counted positive when it falls.
